Consider three compounds from ChEMBL document CHEMBL3399929 (Bioorg Med Chem, 2015).

Values after ≈ are worked out from the molar mass of the structure shown. Active and inactive are the calls of the source. The calls are words filed in the database; no cut-off is given here.

Usually inhibition stands for how much of the control response was suppressed. One may read the IC50 as the concentration needed to halve the response being measured. Broadly, the CC50 is the concentration at which the toxic effect on the cells reaches its halfway point.

Series [1] concerns Mycobacterium tuberculosis. In words: Bactericidal activity against non-replicating Mycobacterium tuberculosis H37Rv Wayne model under hypoxic/oxygen depleted conditions assessed as log reduction at 10 ug/ml after 4 days by serial dilution assay. It counts as functional. A digest of the protocol:
(§1)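 Wayne hypoxia model. A mid-log 7H9 culture was diluted to about 10^5 cfu/mL, and 10 mL was sealed in 20 mL headspace vials. Vials were stirred slowly at 37 °C for 20–22 days, until methylene blue indicator (1.5 µg/mL) decolorized. Drug was then injected through the septum, and vials were incubated 4 more days at 37 °C. Tests were run in duplicate, with CFU counted on 7H10 agar plates.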

Series [2] concerns Trichophyton mentagrophytes. The series is described as follows: Antifungal activity against Trichophyton mentagrophytes at 50 ug/ml. The format is functional, organism-based.
For series [3], the system named is Mycobacterium tuberculosis H37Rv. In words: Inhibition of Mycobacterium tuberculosis H37Rv ATP synthase assessed as reduction in total ATP content at 50 ug/ml after 18 hrs by bead-vortexing settling method. An outline of the steps:
(§2)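 H37Rv was declumped by bead-vortexing and settling, adjusted to McFarland 1, then diluted 100-fold. Portions of 1 mL in tubes with 0.5 mm glass beads were exposed to compound for 18 h at 37 °C. Samples were heated 8–10 min, chilled on ice, and bead-beater lysed. Cleared lysate ATP was measured by luciferase assay.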

For series [4], the system named is Mycobacterium tuberculosis. The series is described as follows: Bactericidal activity against non-replicating Mycobacterium tuberculosis H37Rv Wayne model under hypoxic/oxygen depleted conditions assessed as log reduction after 4 days by serial dilution assay. The format is functional. An outline of the steps: as §1
For the next series, the system named is Candida albicans. The series is described as follows: Antifungal activity against Candida albicans at 50 ug/ml. It counts as functional, organism-based.
Another series concerns Aspergillus fumigatus. The series is described as follows: Antifungal activity against Aspergillus fumigatus at 50 ug/ml. It counts as functional, organism-based.
Series [5] is described as follows: Selectivity ratio of IC50 for Mycobacterium smegmatis TMC 607 ATP synthase to IC50 for Swiss mouse liver ATP synthase.
The subject of the next series is Staphylococcus aureus. In words: Antibacterial activity against Staphylococcus aureus ATCC 25923 at 50 ug/ml. The format is functional, organism-based.
Series [6] is described as follows: Selectivity index, ratio of CC50 for African green monkey Vero cells to MIC100 for Mycobacterium tuberculosis H37Rv. The format is toxicity, cell-based. To be noted: read-out: Selectivity Index. An outline of the steps:
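Selectivity index is CC50 from the Vero resazurin assay divided by the agar-dilution MIC against H37Rv.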

The test system of series [7] is Mycobacterium tuberculosis H37Rv. In words: Inhibition of Mycobacterium tuberculosis H37Rv ATP synthase assessed as reduction in total ATP content at 12.5 ug/ml after 18 hrs by bead-vortexing settling method. A digest of the protocol:
as §2

A short description of series [8]: Inhibition of Swiss mouse liver ATP synthase after 1 hr. An outline of the steps: (§3)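 Liver mitochondria came from an overnight-fasted adult Swiss mouse, isolated by differential centrifugation in sucrose/Tris-MOPS/EGTA buffer pH 7.4 and assayed the same day. Mitochondria (100 µg) were stirred at room temperature with 100 µM compound in Tris/HCl, sucrose, 5 mM MgCl2 and 100 µM diadenosine pentaphosphate, pH 7.4. The reaction was started with 1 mM ADP, 20 mM Pi and 50 mM succinate, stopped after 1 h with EDTA-TCA, and ATP was read by luciferase.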

The subject of a further series is Candida parapsilosis. The series is described as follows: Antifungal activity against Candida parapsilosis ATCC 22019 at 50 ug/ml. The format is functional, organism-based.
Series [9] in a line: Cytotoxicity against mouse bone marrow macrophages […]. The format is cell-based. The settings on record: macrophage.
The test system of a further series is Cryptococcus neoformans. The series is described as follows: Antifungal activity against Cryptococcus neoformans at 50 ug/ml. The format is functional, organism-based.
A further series concerns Sporothrix schenckii. In words: Antifungal activity against Sporothrix schenckii at 50 ug/ml. The format is functional, organism-based.
Series [10] has as its system Mycobacterium tuberculosis. In words: Antimycobacterial activity against Mycobacterium tuberculosis H37Rv after 4 weeks by agar dilution assay. The format is functional. An outline of the steps: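 Agar dilution method. DMSO stocks (5 mg/mL) were serially diluted in DMSO, and 0.1 mL of each was mixed into 1.9 mL Middlebrook 7H10 agar with OADC and set as slants. Each tube received about 10^5 bacilli from a 3-week Lowenstein–Jensen culture suspended in saline with 0.05% Tween-80. Tubes were incubated at 37 °C for 4 weeks. MIC was the lowest concentration with no visible growth.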
A general note: Agar dilution tests growth on a series of plates holding different concentrations.

The nature of series [11]: Cytotoxicity against African green monkey Vero cells after 72 hrs yb resazurin assay. It counts as cell-based. The settings on record: chlorocebus sabaeus. A digest of the protocol: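 Vero cells were seeded overnight in RPMI with 10% heat-inactivated FBS at 37 °C, 5% CO2. Cells were exposed in triplicate to concentrations from 100 to 1.56 µg/mL for 72 h. Resazurin (0.1%) was then added for 4–5 h, and fluorescence was read at ex 530/em 590 nm. CC50 was derived from the fluorescence plot.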
A general note: Resazurin is reduced to fluorescent resorufin, in cell work by metabolically active cells.

In a further series the test system is Pseudomonas aeruginosa. The series is described as follows: Antibacterial activity against Pseudomonas aeruginosa ATCC BAA-427 at 50 ug/ml. It counts as functional, organism-based.
Another series concerns Escherichia coli. The series is described as follows: Antibacterial activity against Escherichia coli ATCC 9637 at 50 ug/ml. It counts as functional, organism-based.
Series [12] is described as follows: Inhibition of Mycobacterium smegmatis TMC 607 ATP synthase incubated for 10 mins prior to NADH addition measured after 1 hr by luminescence assay. On the set-up: species or system Mycolicibacterium smegmatis.
The subject of the next series is Klebsiella pneumoniae. In words: Antibacterial activity against Klebsiella pneumoniae ATCC 27736 at 50 ug/ml. It counts as functional, organism-based.
In series [13] the test system is Mycobacterium tuberculosis. In words: Bactericidal activity against non-replicating Mycobacterium tuberculosis H37Rv Wayne model under hypoxic/oxygen depleted conditions assessed as log reduction at 100 ug/ml after 4 days by serial dilution assay. It counts as functional. A digest of the protocol:
as §1

Series [14] deals with Mycobacterium tuberculosis H37Rv. The series is described as follows: Inhibition of Mycobacterium tuberculosis H37Rv ATP synthase assessed as reduction in total ATP content at 0.5 ug/ml after 18 hrs by bead-vortexing settling method. An outline of the steps:
as §2

The subject of series [15] is Mycobacterium tuberculosis. The series is described as follows: Bactericidal activity against non-replicating Mycobacterium tuberculosis H37Rv Wayne model under hypoxic/oxygen depleted conditions assessed as log reduction at 5 ug/ml after 4 days by serial dilution assay. It counts as functional. An outline of the steps:
as §1

Series [16] concerns Mycolicibacterium smegmatis. The series is described as follows: Inhibition of Mycobacterium smegmatis TMC 607 ATP synthase at 0.3 uM incubated for 10 mins prior to NADH addition measured after 1 hr by luminescence assay. An outline of the steps: (§4)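 Inverted membrane vesicles from M. smegmatis were diluted to 100 µg protein/mL in 50 mM MOPS pH 7.5 with 10 mM MgCl2. Vesicles were preincubated with compound for 10 min at room temperature with stirring, then given 2.5 mM NADH for 1 min. The reaction was started with 1 mM ADP plus 10 mM potassium phosphate and run for 1 h. It was quenched with EDTA/TCA, and ATP was read by luciferase luminescence.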

For series [17], the system named is Mycolicibacterium smegmatis. The series is described as follows: Inhibition of Mycobacterium smegmatis TMC 607 ATP synthase at 100 uM incubated for 10 mins prior to NADH addition measured after 1 hr by luminescence assay. An outline of the steps:
as §4

In series [18] the target is ATP synthase (Mycobacterium tuberculosis) (UniProt P9WPU9+P9WPU5+P9WPU7+P9WPV5+P9WPS1+P9WPV1+P9WPV7+P9WPV3). In words: Inhibition of Mycobacterium tuberculosis H37Rv ATP synthase assessed as reduction in total ATP content at 100 uM after 18 hrs by bead-vortexing settling method. The format is protein-complex assay. A digest of the protocol:
as §2

Another series is filed under the species Mus musculus. The series is described as follows: Inhibition of Swiss mouse liver ATP synthase at 100 uM after 1 hr. A digest of the protocol: as §3

With `CCN(CC)Cc1cc(N(c2cc(C)nc3cc(Cl)ccc23)S(=O)(=O)c2ccc(Cl)cc2Cl)ccc1O`, the figures for the log10CFU/ml in series [1] and in series [13] were 0.79 and 1.64, respectively. Further, the outcome (in series [2]; in the series with Candida albicans; in the series with Aspergillus fumigatus; with Staphylococcus aureus; in the series on Candida parapsilosis; with Cryptococcus neoformans) was inactive. The outcome in the series on Sporothrix schenckii, with Pseudomonas aeruginosa, in the series on Escherichia coli and in the series on Klebsiella pneumoniae was inactive. Moreover, the results for the inhibition in series [3] and in [7] were 26% and 54%, respectively. Also, the MIC100 in [4] and in series [10] was 3.12 µg/mL (≈ 5.39 µM) in each case. Further, in series [5], the Ratio IC50 was above 155. Also, the selectivity ratio in [6] was above 48. Also, the concentration for half-maximal inhibition (IC50) in [8] was above 100 µM; in series [12] (read-out: IC50) it was 630 nM. In addition, the Activity result in series [9] is “Non-toxic”. This compound showed a CC50 at 72 h in series [11] above 300 µg/mL.
`NNC(=O)c1ccncc1` [ISONIAZID]: the MIC in series [4] (Mycobacterium tuberculosis, H37Rv, 96 h, read-out: MIC100) is at most 0.12 µg/mL; in series [10] (Mycobacterium tuberculosis, H37Rv, 672 h, read-out: MIC100) it was 0.1 µg/mL (≈ 0.729 µM). Moreover, the inhibition in series [14] is 78.5%; in [16], 0%. The 50% inhibitory concentration (IC50) result in series [12] is “Not Active”. Moreover, the log10CFU/ml in [15] is recorded as 0.21.
For the compound `C(=NC1CCCCC1)=NC1CCCCC1` [DICYCLOHEXYLCARBODIIMIDE], in [4], the MIC100 entry was “inactive”. Also, the inhibition stood at 99.5% in series [17], 30% in series [18] and 83% in the series filed under Mus musculus. Moreover, the log10CFU/ml in [13] came out at 4.68.
